Laboratory results taken from ChEMBL document CHEMBL1123156 (J Med Chem, 1986).

Tests used:
[1] = target: T1, Cholesterol side-chain cleavage enzyme, mitochondrial (cytochrome P450scc) (Bos taurus, UniProt P00189); test: Inhibition of Bovine adrenal cholesterol side chain cleavage cytochrome P450 at 50 ug/mL; details: cattle
T1 sequence (P00189 whole entry): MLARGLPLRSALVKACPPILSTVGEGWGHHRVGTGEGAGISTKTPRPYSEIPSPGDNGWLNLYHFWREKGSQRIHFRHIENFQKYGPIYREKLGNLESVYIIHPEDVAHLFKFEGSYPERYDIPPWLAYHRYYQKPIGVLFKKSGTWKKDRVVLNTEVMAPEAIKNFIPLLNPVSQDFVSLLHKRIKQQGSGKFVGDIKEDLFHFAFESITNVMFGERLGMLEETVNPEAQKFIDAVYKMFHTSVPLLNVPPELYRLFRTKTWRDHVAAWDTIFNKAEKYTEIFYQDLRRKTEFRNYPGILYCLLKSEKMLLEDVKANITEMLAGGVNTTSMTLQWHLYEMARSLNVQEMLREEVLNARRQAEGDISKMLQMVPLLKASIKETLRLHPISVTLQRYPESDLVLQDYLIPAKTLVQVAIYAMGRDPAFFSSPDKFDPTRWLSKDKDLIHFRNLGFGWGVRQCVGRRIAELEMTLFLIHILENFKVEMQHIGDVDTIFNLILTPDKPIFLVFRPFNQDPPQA
Outline: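 Bovine adrenal CSCC enzyme (cholesterol to pregnenolone) preparation. Inhibitor at 50 μg/mL, the highest concentration tested. Result is percent inhibition relative to uninhibited control, as the mean of two determinations (variability <10%).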

Aromatase [2] = target: T2, Aromatase (Homo sapiens, UniProt P11511)
T2 sequence (P11511 whole entry): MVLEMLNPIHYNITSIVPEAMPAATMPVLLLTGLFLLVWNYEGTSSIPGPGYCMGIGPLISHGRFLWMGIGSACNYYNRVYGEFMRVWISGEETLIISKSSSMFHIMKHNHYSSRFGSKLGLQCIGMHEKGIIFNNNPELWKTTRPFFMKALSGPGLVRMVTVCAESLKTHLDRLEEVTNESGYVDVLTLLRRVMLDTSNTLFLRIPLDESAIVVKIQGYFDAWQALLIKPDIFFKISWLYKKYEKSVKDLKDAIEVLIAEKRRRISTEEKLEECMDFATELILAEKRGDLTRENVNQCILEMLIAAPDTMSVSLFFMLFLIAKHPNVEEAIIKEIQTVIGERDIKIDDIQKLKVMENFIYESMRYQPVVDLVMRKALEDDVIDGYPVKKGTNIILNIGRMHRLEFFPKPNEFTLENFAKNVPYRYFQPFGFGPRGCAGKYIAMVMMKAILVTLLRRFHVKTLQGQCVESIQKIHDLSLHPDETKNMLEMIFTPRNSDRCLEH

Aromatase [3] = target: T2, Aromatase; remark: listed apart in the source
Aromatase [4] = target: T2, Aromatase; remark: listed apart in the source
Aromatase [5] = target: T2, Aromatase; test: Inhibition of Cytochrome P450 19A1 at 20 ug/mL
Outline: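 Human placental aromatase preparation. Inhibitor at 20 μg/mL. Result is percent inhibition of androgen aromatization relative to control.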

Structure (SMILES)	inhibition at 50 ug/mL [1]	IC50 (Aromatase [2])	IC50 (Aromatase [3])	Ki (Aromatase [4])	inhibition at 20 µg/mL (Aromatase [5])
CCC1(c2ccc(N)cc2)CCC(=O)NC1=O (stereo not given) [AMINOGLUTETHIMIDE]	83%				
CCC1(c2ccc(N)cc2)CC(=O)NC1=O (stereo not given)	38%	8.4 µM	13.5 µM	1 µM	
CN1C(=O)CC(c2ccc(N)cc2)C1=O (stereo not given)	30%	10 µM	16.6 µM	1.75 µM	
CCC1(c2ccc(N)cc2)CC(=O)N(C)C1=O (stereo not given)	0%				
NC(=O)CCc1ccc([N+](=O)[O-])cc1	28%				8%
CC1(c2ccc(N)cc2)CC(=O)NC1=O (stereo not given)	0%	10 µM	12.5 µM	0.8 µM	
NC(=O)CCc1ccc(N)cc1	19%				38%
Nc1ccc(C2CC(=O)NC2=O)cc1 (stereo not given)	30%	10.2 µM	20 µM		
CN1C(=O)CC(C)(c2ccc(N)cc2)C1=O (stereo not given)	30%	10 µM	15.7 µM	1.75 µM	
